Measurements from ChEMBL document CHEMBL4513216, “Probing the Open Global Health Chemical Diversity Library for Multistage-Active Starting Points for Next-Generation Antimalarials” (ACS Infect Dis, 2020).

Test: Toxicity liver stage against HepG2, at 10uM
Assay type: cell-based
Design: test concentration 10 uM, cell line HepG2-A16-CD81EGFP
Conditions: human, HepG2-A16-CD81EGFP cells; read-out: INHIBITION
Outline: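 Uninfected HepG2-A16-CD81EGFP cells, 3 × 10^3 per well, 1536-well, plated on prespotted compound at 10 μM final, parasite-free screening media added to match infected plates; puromycin 10 μM positive, DMSO 0.5% negative; run in parallel with 48 h PbLuc assay at 37 °C, 5% CO2; viability by CellTiter-Glo luminescence, normalized to controls.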

| Structure (SMILES) | cytotoxicity at 10 µM [%] |
| --- | --- |
| CC(C)NC(=O)N1CCC2(COCc3cnc(-c4ccccc4)nc32)C1 (stereo unspecified) | -0.311 |
| O=C(c1cnc2ccc(F)cc2c1NCc1ccco1)N1CCCCC1 | 9.34 |
| CNC(=O)Cc1n[nH]c(-c2cncc(Br)c2)n1 | -4.97 |
| Cc1ccc(-c2cc(N)c(=O)n(C(C)C(N)=O)n2)o1 (stereo unspecified) | -1.89 |
| CCN(CC)CCCNCc1cc2cc(C)ccc2[nH]c1=O | -1.55 |
| Cc1noc(C)c1CCC(=O)NCC1(O)CCN(c2ccccn2)C1 (stereo unspecified) | 2.12 |
| CC(=O)N1CCOC(c2cncc(CCC(=O)N(C)C)n2)C1 (stereo unspecified) | -0.197 |
| CNC(=O)c1cnn2c(C3CCCN3C)ccnc12 (stereo unspecified) | 3.74 |
| Cc1nc(C(=O)NCc2ccccn2)cc(C2CCCN2)n1 (stereo unspecified) | 6.83 |
| Cc1nc2ccc(C(=O)N3CCC(COc4ccccn4)CC3)cc2[nH]1 | -8.09 |
| Cc1cc(O)nc(C2CN(CCC(F)(F)F)CCO2)n1 (stereo unspecified) | -27.4 |
| CCNC(=O)C1(CC2CC(c3ccccc3OC)=NO2)CCOCC1 (stereo unspecified) | -26.8 |
| Cc1ccc2c(c1)C(=O)NCC1(CCN(Cc3ccccc3)CC1)O2 | -26.9 |
| Cn1cc(C(=O)N2CCN(c3ccc(F)cc3)CC2)ccc1=O | 1.37 |
| CN(c1cccnc1N1CCCC1)S(=O)(=O)c1cccnc1 | 0.981 |
| O=C(NCC(F)(F)F)c1ccncc1 | -19 |
| CC(C#N)CN(C)C(=O)CCNC(=O)OCC(F)(F)F (stereo unspecified) | 3.89 |
| Cc1[nH]nc2ncc(C(=O)N3CCN(CC(C)(C)O)CC3)cc12 | -0.0414 |
| O=C(CN1CCCS1(=O)=O)Nc1ccc(OC2CCCC2)c(Cl)c1 | -8.87 |
| CC(NC(=O)NCCCn1ccnc1)c1nncn1C (stereo unspecified) | 0.277 |
| Cc1cc(Br)ccc1NCC(=O)Nc1cc(C(C)(C)C)no1 | 5.09 |
| Cc1ccc(-n2nnc(CC(=O)N3CCN(C(C)C)CC3)c2C)cc1 | -3.36 |
| CCc1nccn1C1CCCN(C(=O)c2cnc[nH]2)C1 (stereo unspecified) | 2.52 |

| Structure (SMILES) | cytotoxicity at 10 µM [%] |
| --- | --- |
| Cn1cc(S(=O)(=O)NC(=O)C2(c3cccc(Cl)c3)CC2)cn1 | -10 |
| CC(C)NC(=O)N(C)C1CCN(c2ccccc2Cl)C1=O (stereo unspecified) | -4.56 |
| Cc1noc(C)c1CN(C)C(=O)CCn1c(=O)n(C)c2ccccc21 | -6.67 |
| CN(C)C(C(=O)N1CCC(CCO)CC1)c1ccccc1F (stereo unspecified) | 5.88 |
| O=C(C1CC(=O)N(C2CC2)C1)N1CCC(Oc2ccccc2Cl)CC1 (stereo unspecified) | -7.54 |
| COCc1cc(CNC(=O)c2c(O)cccc2O)n[nH]1 | -6.93 |
| C[C@@H]1CN(Cc2cn(C)nc2-c2ccccc2F)C[C@H](C)O1 | -1.43 |
| Cc1nccn1CCC1CCCCN1Cc1cccc(CCN)c1 (stereo unspecified) | 0.106 |
| O=C(c1ccccc1)N1CCCC(Nc2ccc(F)cc2)C1 (stereo unspecified) | -3.09 |
| O=C(NCC(F)(F)F)C(c1cccnc1)N1CCOCC1 (stereo unspecified) | 1.51 |
| Cc1cc(N2CCN(C(=O)CCc3scnc3C)CC2)nc(N)n1 | -49.2 |
| Cc1ccc(-c2nc3c([nH]2)CCNC3C(=O)O)c2cccnc12 (stereo unspecified) | 5 |
| Cc1cc(NCCNS(C)(=O)=O)nc2cc3c(cc12)CCC3 | 2.9 |
| Cc1oc(-c2cc(F)cc(F)c2)nc1CN1C[C@@H](C)NC[C@@H]1C | -1.66 |
| CCNC(=O)[C@@H]1C[C@H](N)CN1C(=O)CCc1ccccc1Cl | 4.79 |
| CCc1cnc(CN(C(C)=O)C2CCN(Cc3nccn3C)C2)o1 (stereo unspecified) | -8.13 |
| COCCN1CCN(CCCS(=O)(=O)c2ccccc2)CC1C (stereo unspecified) | -9.31 |
| Cn1ncc(C(=O)N2CCCC(n3cccn3)C2)c1C1CC1 (stereo unspecified) | 4.98 |
| Cc1cnn(CC2CCCCN2C(=O)Cc2csc(C)n2)c1 (stereo unspecified) | 2.26 |
| O=C(c1ccncc1)N1CCCC2(COCCN(c3ccccc3)C2)C1 (stereo unspecified) | 2.31 |
| CCN1CCC2(CCC(=O)N2Cc2cccc(C)n2)CC1 | 5.08 |
| CN(C)S(=O)(=O)N1C[C@H]2CC[C@@H](C1)N(Cc1cccc(C#N)c1)C2 | 3.62 |
| O=C(Cn1c(=O)[nH]c2cn(-c3ccccc3)c(=O)n21)NC1CCCCC1 | -0.2 |
